The values below come from ChEMBL document CHEMBL4184319, “Fluorescent-Labeled Selective Adenosine A2B Receptor Antagonist Enables Competition Binding Assay by Flow Cytometry” (J Med Chem, 2018).

pIC50, pKi: −log10 of the molar value.

Test [1] deals with T1, Adenosine receptor A3 (Rattus norvegicus, UniProt P28647).
T1 sequence (P28647 whole entry): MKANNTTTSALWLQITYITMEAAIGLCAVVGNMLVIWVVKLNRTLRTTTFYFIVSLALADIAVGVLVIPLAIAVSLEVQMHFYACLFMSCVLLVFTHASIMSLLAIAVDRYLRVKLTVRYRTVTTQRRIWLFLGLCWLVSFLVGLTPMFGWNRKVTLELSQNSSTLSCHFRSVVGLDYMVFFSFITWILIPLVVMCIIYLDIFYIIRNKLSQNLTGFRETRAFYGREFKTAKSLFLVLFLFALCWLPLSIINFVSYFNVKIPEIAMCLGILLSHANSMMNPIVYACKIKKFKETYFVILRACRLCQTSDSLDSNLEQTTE
Description: Displacement of [3H]-(R)-PIA from adenosine A3 receptor in rat testis membranes. Type of test: cell membranes, Membrane. On the technique in general: Displacement assays read how much labelled ligand stays bound in the presence of the test substance.

Test [2] concerns the target T2, Adenosine receptor A1 (Rattus norvegicus, UniProt P25099).
T2 sequence (P25099 whole entry): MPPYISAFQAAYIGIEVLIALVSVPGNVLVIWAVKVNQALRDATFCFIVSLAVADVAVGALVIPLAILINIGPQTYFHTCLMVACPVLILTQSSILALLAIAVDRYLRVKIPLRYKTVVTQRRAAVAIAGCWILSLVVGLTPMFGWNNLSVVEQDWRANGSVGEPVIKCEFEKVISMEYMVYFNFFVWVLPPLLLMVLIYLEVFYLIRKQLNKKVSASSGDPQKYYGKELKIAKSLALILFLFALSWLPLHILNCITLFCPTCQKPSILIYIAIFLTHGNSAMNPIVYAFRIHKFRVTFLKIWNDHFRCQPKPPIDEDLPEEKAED
Description: Displacement of [3H]-CHA from adenosine A1 receptor in rat cortical membranes. Type of test: cell membranes.

Test [3] deals with Adenosine receptor A1 (Rattus norvegicus) (UniProt P25099). Nature of the test: Displacement of [3H]-CHA from adenosine A1 receptor in rat striatal membranes.
For test [4], the target named is T3, Adenosine receptor A3 (Homo sapiens, UniProt P0DMS8).
T3 sequence (P0DMS8 whole entry): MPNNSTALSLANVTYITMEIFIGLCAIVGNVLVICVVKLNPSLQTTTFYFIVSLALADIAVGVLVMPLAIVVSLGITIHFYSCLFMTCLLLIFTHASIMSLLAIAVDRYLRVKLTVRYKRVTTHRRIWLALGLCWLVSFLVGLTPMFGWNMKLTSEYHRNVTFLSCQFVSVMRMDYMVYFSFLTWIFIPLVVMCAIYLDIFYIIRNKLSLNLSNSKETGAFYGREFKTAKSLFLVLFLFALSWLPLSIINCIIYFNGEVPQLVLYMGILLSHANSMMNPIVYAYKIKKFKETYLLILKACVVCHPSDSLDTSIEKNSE
Description: Displacement of [3H]PSB-11 from recombinant human adenosine A3 receptor expressed in CHO cell membranes after 180 mins by liquid scintillation counting method. Put shortly: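 Human A3AR CHO cell membranes were pre-incubated 10–15 min with adenosine deaminase (0.12 IU/mL), then incubated with [3H]PSB-11 (1 nM) at rt, with 2.5% DMSO final. Nonspecific binding was defined with 100 µM R-PIA. Incubation ended by GF/B filtration with ice-cold 50 mM Tris-HCl (pH 7.4) rinses. Test compounds were run at 6–7 concentrations over 3 log units, in ≥3 independent experiments in duplicate.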

Test [5] addresses T4, Adenosine receptor A2b (Homo sapiens, UniProt P29275).
T4 sequence (P29275 whole entry): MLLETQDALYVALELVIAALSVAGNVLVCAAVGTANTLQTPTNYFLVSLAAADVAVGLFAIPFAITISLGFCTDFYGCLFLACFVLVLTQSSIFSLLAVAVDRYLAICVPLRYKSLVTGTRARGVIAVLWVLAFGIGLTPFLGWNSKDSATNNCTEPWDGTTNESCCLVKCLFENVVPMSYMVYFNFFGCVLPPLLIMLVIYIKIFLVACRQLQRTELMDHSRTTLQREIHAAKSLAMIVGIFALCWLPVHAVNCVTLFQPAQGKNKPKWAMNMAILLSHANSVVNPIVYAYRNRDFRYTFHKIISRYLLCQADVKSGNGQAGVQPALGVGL
Nature of the test: Displacement of PSB-12105 from recombinant human adenosine A2B receptor expressed in CHO cell membranes preincubated for 30 mins followed by PSB-12105 addition measured after 20 mins by flow cytometric method. Type of test: cell-based. In a few lines:
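Live CHO-hA2B cells were pre-treated with ADA (2 U/mL, 2 h, 37°C), detached with 5 mM EDTA, and resuspended in HBSS with 2 U/mL ADA at 2.5×10^5 cells/well in 96-well format. Antagonists pre-incubated 30 min at 37°C, then fluorescent ligand (100 nM) added for 20 min at 37°C. 3-5 independent experiments in duplicate.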
On the technique in general: Flow cytometry measures light scatter and fluorescence of single cells or particles in a stream.

In test [6] the target is T4, Adenosine receptor A2b. Nature of the test: Antagonist activity at recombinant human adenosine A2B receptor expressed in CHO cell membranes assessed as inhibition of NECA-induced cAMP accumulation preincubated for 1 hr followed by NECA induction measured after 5 mins in presence of [3H]cAMP and bovine cAMP-binding protein by liquid scintillation counting method. Type of test: functional. In a few lines:
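CHO cells stably expressing human A2BAR, pre-incubated with antagonist dilutions for 1 h at 37°C, then stimulated with NECA (10 µM final) for 5 min at 37°C. Reaction stopped with hot (90 °C) lysis solution (4 mM EDTA, 0.01 % Triton X100). cAMP quantified by radioactive competition with [³H]cAMP and bovine adrenal cAMP-binding protein. Response expressed as % of NECA response without antagonist. Means ± SEM, three independent experiments in duplicate.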

The target in test [7] is T4, Adenosine receptor A2b. Nature of the test: biochemical.

Usually pKi stands for the negative decadic logarithm of the Ki, by convention in mol/L. For `CCNC(=O)[C@H]1O[C@@H](n2cnc3c(NCCCCCCNS(=O)(=O)c4cccc5c(N(C)C)cccc45)ncnc32)[C@H](O)[C@@H]1O`, the pKi in test [1] is 5.44; in test [2], 7.57; in test [3] it was 5.34.
A word on the pIC50: it is −log10 of the IC50, conventionally taken in molar units. For the compound `CCCn1c(=O)[nH]c2nc(-c3ccc(S(=O)(=O)N4CCN(c5ccc(Cl)cc5)CC4)cc3)[nH]c2c1=O`, in test [4], the pKi is < 5.00. In addition, the negative-log IC50 (pIC50) is 9.13 in test [5], 7.74 in test [6] and 9.27 in test [7].
